Measurements taken from ChEMBL document CHEMBL5653631, “A Potent and Selective ULK1 Inhibitor Suppresses Autophagy and Sensitizes Cancer Cells to Nutrient Stress” (iScience, 2018).
Values belong to the compound of their own block, whether it stands above or below them.

Assays:
[1] = target: T1, Mitogen-activated protein kinase kinase kinase 3 (Homo sapiens) (UniProt Q99759); test: Inhibition of human recombinant MAP3K3 at 500 nM related to control ULK1
T1 sequence (whole entry): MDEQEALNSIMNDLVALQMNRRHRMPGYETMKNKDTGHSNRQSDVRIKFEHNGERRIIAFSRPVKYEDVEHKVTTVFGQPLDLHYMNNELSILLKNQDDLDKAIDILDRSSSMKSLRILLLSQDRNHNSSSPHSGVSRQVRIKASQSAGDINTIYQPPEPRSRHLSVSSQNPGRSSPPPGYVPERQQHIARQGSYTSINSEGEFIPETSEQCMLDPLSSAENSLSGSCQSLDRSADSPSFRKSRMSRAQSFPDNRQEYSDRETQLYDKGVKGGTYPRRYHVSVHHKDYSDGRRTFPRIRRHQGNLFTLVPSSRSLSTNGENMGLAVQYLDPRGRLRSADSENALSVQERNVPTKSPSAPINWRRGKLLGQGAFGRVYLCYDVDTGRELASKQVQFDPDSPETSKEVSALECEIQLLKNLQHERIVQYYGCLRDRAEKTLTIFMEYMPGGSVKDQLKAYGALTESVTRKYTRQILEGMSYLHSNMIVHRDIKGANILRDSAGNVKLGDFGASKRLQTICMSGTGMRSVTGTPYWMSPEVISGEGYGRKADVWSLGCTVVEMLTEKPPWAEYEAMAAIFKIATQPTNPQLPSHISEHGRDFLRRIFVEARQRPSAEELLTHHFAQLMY

[2] = target: Cyclin-dependent kinase-like 3 (Homo sapiens) (UniProt Q8IVW4); test: Inhibition of human recombinant CDKL3 at 500 nM in presence of ATP by radiometric assay relative to control
[3] = target: Serine-protein kinase ATM (Homo sapiens) (UniProt Q13315); test: Inhibition of human recombinant ATM at 500 nM related to control ULK1
How it was run: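 Panel of 327 recombinant human kinases, each assayed in vitro by radiometric activity assay in duplicate at a single inhibitor concentration per compound, chosen with reference to its ULK1 inhibition. Activity remaining was expressed as percent of vehicle control, and percent inhibition was calculated as 100 minus percent activity remaining.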

[4] = target: RAF proto-oncogene serine/threonine-protein kinase (Homo sapiens) (UniProt P04049); test: Inhibition of human recombinant RAF1 at 15 nM in presence of ATP by radiometric assay relative to control
[5] = target: Serine/threonine-protein kinase PRP4 homolog (Homo sapiens) (UniProt Q13523); test: Inhibition of human recombinant PRP4 at 40 nM related to control ULK1
[6] = target: T2, Ephrin type-B receptor 3 (Homo sapiens) (UniProt P54753); test: Inhibition of human recombinant EphB3 at 40 nM in presence of ATP by radiometric assay relative to control
T2 sequence (whole entry): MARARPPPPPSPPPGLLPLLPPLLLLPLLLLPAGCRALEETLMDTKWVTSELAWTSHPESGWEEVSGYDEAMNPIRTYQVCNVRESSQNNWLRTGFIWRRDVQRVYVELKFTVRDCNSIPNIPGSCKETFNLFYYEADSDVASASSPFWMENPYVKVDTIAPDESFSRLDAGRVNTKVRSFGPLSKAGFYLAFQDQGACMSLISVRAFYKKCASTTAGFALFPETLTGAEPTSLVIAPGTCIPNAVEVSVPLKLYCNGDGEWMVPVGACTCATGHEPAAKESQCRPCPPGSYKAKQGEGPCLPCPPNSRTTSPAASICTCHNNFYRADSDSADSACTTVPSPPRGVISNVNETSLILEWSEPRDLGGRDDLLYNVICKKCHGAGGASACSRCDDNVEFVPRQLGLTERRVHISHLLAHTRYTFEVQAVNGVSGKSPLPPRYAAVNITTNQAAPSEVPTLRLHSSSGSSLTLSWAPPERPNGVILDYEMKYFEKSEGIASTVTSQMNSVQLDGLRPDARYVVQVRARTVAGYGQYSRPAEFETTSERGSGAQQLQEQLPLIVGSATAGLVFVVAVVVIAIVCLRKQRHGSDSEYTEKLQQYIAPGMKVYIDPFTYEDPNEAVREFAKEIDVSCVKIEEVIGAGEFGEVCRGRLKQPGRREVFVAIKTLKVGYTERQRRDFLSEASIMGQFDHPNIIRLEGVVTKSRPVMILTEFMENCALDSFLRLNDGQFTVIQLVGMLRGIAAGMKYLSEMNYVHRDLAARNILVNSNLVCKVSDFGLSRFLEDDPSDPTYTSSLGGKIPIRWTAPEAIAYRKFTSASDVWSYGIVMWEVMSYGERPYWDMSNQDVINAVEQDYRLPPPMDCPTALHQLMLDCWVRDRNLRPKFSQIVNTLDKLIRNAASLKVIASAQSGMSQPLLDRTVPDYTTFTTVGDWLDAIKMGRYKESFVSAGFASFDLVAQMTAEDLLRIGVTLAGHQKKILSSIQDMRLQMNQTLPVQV

[7] = target: T3, G protein-coupled receptor kinase 3 (Homo sapiens) (UniProt P35626); test: Inhibition of human recombinant BARK2 at 40 nM in presence of ATP by radiometric assay relative to control
T3 sequence (whole entry): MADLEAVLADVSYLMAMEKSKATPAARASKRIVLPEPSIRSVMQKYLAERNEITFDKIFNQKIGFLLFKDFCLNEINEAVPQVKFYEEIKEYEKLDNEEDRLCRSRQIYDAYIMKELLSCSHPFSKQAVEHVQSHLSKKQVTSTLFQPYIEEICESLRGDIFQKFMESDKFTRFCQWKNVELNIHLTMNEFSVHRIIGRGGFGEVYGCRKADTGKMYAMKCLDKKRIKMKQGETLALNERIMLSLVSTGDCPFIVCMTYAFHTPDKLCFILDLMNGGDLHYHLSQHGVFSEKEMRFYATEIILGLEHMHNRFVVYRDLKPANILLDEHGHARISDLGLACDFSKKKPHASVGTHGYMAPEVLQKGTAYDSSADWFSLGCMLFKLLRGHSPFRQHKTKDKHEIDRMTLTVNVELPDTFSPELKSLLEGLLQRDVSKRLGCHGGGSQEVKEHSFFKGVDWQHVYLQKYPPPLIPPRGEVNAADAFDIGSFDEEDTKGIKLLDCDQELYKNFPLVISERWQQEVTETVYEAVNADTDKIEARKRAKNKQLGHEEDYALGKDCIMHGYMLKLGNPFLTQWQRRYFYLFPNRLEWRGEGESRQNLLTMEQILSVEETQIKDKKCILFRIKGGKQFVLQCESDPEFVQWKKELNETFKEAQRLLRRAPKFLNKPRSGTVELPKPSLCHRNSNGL
How it was run: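 Part of a radiometric in vitro activity panel of 327 recombinant human kinases. Each kinase was tested in duplicate at one inhibitor concentration. Activity remaining was expressed as a percentage of the vehicle control, and percent inhibition was taken as 100 minus that value.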

[8] = target: Serine/threonine-protein kinase 17A (Homo sapiens, UniProt Q9UEE5); test: Inhibition of human recombinant DRAK1
Serine/threonine-protein kinase 17A, sequence (Q9UEE5 whole entry): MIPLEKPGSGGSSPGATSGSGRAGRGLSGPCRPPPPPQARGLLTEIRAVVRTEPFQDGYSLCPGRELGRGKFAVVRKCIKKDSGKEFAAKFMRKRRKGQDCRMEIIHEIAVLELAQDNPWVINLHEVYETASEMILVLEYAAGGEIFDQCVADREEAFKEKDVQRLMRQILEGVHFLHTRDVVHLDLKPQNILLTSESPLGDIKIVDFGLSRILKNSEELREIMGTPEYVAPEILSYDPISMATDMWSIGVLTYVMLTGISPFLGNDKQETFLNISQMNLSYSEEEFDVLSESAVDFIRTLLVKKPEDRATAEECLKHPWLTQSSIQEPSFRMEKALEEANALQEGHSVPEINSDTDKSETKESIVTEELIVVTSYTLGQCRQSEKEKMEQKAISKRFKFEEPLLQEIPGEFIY

Cyclin-dependent kinase-like 3 (Homo sapiens), sequence (Q8IVW4 whole entry, looked up): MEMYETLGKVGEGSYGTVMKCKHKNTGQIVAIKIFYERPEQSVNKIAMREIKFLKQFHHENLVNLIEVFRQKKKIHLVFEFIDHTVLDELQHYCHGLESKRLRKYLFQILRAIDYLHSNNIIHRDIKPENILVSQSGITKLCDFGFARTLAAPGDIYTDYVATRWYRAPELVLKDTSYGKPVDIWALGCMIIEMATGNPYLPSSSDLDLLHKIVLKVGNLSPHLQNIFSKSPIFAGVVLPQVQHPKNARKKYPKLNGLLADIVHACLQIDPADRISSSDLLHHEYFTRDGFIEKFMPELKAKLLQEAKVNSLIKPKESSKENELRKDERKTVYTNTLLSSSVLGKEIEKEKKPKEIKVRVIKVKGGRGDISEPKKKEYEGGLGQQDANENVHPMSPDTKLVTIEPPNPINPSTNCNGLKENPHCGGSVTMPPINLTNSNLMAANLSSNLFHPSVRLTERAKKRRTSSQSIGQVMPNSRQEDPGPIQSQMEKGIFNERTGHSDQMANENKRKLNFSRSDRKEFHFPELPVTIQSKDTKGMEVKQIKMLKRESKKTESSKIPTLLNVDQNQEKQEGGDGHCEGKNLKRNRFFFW
Serine-protein kinase ATM (Homo sapiens), sequence (Q13315 whole entry): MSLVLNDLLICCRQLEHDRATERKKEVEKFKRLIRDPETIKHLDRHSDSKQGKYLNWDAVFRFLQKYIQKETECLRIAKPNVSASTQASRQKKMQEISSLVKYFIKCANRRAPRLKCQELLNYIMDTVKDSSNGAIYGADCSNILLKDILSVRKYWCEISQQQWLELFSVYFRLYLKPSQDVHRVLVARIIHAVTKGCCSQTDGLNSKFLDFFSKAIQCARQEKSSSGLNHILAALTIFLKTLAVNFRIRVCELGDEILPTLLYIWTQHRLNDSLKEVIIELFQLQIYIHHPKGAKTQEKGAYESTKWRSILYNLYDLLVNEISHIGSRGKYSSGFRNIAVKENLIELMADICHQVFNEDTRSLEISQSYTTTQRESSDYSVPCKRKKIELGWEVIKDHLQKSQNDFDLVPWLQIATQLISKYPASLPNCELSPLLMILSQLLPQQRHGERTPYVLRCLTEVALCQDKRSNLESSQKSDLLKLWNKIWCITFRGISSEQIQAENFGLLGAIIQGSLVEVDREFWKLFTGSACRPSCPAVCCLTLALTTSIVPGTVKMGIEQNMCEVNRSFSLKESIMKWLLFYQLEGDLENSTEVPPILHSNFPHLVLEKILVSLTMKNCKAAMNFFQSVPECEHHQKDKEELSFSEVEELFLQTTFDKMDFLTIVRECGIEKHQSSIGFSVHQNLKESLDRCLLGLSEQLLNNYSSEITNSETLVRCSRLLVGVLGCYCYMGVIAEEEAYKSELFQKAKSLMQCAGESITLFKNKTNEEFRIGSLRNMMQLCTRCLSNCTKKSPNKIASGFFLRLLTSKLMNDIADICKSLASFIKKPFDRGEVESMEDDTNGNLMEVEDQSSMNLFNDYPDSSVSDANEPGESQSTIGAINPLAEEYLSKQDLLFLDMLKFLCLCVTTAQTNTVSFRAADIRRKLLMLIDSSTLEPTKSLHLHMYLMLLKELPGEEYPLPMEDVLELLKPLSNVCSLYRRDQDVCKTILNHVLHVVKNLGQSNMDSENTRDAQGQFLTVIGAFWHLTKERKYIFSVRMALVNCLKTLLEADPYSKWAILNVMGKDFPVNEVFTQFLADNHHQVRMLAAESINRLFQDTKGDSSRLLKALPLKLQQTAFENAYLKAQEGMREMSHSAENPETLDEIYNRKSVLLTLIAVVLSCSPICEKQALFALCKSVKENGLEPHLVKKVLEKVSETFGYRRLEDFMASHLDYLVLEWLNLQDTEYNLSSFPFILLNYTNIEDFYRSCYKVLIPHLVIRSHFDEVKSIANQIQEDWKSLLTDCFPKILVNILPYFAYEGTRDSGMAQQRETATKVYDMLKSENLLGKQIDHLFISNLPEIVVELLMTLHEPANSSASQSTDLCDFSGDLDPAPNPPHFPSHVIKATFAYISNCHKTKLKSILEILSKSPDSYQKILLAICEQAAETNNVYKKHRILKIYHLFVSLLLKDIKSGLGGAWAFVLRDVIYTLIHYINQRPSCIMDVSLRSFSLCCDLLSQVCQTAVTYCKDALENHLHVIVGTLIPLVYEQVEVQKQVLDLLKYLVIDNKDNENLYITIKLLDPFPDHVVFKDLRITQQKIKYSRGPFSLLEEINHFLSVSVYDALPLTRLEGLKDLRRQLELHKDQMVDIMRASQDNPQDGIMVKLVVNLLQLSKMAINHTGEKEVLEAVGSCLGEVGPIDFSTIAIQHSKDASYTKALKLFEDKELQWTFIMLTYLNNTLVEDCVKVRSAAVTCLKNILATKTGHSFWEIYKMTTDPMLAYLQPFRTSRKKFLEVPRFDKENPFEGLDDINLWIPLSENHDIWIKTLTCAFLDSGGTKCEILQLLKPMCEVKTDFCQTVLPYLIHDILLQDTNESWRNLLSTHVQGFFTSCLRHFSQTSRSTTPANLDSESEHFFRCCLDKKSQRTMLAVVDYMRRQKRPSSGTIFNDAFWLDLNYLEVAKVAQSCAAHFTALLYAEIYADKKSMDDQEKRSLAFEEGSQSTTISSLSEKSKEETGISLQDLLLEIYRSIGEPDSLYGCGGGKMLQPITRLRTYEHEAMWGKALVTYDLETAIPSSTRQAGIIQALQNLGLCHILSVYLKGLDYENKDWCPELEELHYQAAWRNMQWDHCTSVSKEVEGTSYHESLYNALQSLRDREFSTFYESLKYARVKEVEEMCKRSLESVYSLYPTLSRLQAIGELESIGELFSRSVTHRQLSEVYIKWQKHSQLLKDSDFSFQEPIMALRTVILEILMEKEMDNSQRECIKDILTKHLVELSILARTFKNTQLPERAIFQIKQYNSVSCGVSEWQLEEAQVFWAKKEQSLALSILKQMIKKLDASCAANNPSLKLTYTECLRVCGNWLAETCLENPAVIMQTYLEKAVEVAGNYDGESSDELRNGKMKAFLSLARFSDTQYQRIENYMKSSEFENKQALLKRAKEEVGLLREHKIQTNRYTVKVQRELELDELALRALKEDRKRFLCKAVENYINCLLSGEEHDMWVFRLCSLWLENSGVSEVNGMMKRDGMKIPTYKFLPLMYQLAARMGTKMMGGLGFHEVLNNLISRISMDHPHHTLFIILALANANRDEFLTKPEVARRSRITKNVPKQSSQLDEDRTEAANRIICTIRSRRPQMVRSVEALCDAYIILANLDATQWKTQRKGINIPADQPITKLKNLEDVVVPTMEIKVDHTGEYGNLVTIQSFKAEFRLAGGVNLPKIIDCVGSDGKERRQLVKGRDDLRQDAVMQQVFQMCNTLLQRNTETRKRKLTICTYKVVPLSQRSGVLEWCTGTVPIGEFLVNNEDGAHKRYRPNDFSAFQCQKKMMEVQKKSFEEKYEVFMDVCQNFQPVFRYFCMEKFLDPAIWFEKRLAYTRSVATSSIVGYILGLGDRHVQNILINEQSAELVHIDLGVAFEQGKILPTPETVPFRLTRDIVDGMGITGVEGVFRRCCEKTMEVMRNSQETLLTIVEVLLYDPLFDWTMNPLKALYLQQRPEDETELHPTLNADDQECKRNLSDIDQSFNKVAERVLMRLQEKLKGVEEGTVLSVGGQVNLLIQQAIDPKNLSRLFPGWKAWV
RAF proto-oncogene serine/threonine-protein kinase (Homo sapiens), sequence (P04049 whole entry): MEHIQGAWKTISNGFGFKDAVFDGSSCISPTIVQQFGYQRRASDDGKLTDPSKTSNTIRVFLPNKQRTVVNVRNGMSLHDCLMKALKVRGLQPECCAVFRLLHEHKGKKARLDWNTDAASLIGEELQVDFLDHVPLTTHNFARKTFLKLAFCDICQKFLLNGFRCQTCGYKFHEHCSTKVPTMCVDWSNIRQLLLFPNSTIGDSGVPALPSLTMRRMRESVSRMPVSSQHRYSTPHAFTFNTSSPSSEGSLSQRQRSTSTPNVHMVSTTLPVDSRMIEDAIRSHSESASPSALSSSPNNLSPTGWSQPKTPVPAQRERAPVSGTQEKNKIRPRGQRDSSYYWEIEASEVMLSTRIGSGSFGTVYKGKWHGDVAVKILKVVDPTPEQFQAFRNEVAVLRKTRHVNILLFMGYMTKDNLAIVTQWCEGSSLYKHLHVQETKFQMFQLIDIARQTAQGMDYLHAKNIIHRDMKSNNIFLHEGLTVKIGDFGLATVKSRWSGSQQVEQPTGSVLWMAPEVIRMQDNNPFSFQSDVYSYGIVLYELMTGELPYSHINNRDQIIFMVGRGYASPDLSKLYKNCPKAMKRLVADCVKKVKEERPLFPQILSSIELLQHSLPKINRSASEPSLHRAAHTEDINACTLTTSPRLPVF

fold change (FC) [1]: 0
inhibition [2]: 0%
fold change (FC) [3]: 0.03
Compound: CNC(=O)c1ccccc1Oc1nc(Nc2cc(OC)c(OC)c(OC)c2)ncc1Br

inhibition [4]: 8%
Compound: CC(C)[C@H](NC(=O)c1cc(-c2cnn3cc(-c4ccc(OCCN5CCCCC5)cc4)cnc23)cs1)C(F)(F)F

fold change (FC) [5]: 0.08
inhibition [6]: 0%
inhibition [7]: 7%
IC50 [8]: 14 nM
Compound: O=C(N[C@@H](C1CC1)C(F)(F)F)c1cc(-c2cnn3cc(-c4ccc(F)cc4)cnc23)cs1
